Experimental data reported in publication PMC3254253 (Bioorganic & Medicinal Chemistry, 2011).

Key:
full length murine FXR = molecular target: T1, full length murine FXR (Mus musculus, UniProt Q60641); test: FXR reporter gene; type: cell-based; conditions: HEK293 cells, increasing concentrations (0–100 μM)
T1 sequence (Q60641 1-488): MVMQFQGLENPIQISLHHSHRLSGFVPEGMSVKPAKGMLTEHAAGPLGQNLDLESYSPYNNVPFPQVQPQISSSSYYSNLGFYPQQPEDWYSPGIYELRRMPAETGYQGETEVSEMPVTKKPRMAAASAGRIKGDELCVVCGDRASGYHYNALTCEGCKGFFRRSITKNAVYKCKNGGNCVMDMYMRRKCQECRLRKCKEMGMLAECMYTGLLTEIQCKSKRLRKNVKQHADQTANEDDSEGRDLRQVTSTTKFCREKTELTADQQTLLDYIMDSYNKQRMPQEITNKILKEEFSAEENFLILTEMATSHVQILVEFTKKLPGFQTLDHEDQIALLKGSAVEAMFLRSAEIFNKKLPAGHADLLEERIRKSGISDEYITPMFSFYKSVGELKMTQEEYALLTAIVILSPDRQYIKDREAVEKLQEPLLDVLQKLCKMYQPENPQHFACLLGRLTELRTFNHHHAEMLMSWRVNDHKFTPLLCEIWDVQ
T1 sequence (P28700 1-467 partner): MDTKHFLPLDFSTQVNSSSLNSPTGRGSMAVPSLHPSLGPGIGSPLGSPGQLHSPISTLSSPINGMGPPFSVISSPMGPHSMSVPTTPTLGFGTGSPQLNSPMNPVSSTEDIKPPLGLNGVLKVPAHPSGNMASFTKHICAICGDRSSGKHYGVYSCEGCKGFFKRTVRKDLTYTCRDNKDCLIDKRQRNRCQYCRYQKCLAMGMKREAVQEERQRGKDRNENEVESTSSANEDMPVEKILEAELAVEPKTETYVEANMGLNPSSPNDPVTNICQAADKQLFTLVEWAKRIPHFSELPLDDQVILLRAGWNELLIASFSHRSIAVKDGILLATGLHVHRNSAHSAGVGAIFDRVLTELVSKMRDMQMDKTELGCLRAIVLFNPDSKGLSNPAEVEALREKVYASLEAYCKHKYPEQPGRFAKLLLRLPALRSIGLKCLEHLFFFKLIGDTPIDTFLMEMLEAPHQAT

CYP7A1 mRNA = test: Expression of CYP7A1 mRNA; type: cell-based; conditions: HepG2 cells, 50 μM, 6 h, DMEM with 10% FCS; fold of control (0.1% DMSO)
Outline: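 HepG2 cells were grown in DMEM with 10% FBS, 1% glutamine, penicillin/streptomycin and amphotericin B. They were then exposed in the same medium to test compound or positive control at 50 μM (DMSO 0.1% final) for 6 h. Total RNA (900 ng) was reverse-transcribed with oligo d(T)16 primers. SYBR Green qPCR measured CYP7A1, normalised to β2-microglobulin.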

FXR agonism in reporter assay (result in words) (full length murine FXR)	levels of CYP7A1 mRNA (CYP7A1 mRNA)	SMILES
dose–dependent FXR-agonism	significantly decreased	COc1ccc(N2CCN(C[C@H](O)COc3cc4c(c5c3CCCC5)CCCC4)CC2)cc1 [Compound 19]
dose–dependent FXR-agonism	significantly decreased	CCCCc1ccc([C@@H](CC(=O)c2ccccc2)c2ccccc2)cc1 [Compound 20]
